CHT PAM = CHT positive allosteric modulators, primary screen, cell-based, membrane potential dye, choline EC20; High affinity choline transporter 1 (Homo sapiens), Q9GZV3; 310,000 compounds, 0.49% hits; CHT-expressing cells; hits give high values; LV-AA mutant CHT in HEK293 cells; B-score at 10 µM;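 active = initial fluorescence not abnormally high and integrated response B-score, plate-corrected, over 3 SD above library mean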
Target sequence (Q9GZV3 whole entry, looked up): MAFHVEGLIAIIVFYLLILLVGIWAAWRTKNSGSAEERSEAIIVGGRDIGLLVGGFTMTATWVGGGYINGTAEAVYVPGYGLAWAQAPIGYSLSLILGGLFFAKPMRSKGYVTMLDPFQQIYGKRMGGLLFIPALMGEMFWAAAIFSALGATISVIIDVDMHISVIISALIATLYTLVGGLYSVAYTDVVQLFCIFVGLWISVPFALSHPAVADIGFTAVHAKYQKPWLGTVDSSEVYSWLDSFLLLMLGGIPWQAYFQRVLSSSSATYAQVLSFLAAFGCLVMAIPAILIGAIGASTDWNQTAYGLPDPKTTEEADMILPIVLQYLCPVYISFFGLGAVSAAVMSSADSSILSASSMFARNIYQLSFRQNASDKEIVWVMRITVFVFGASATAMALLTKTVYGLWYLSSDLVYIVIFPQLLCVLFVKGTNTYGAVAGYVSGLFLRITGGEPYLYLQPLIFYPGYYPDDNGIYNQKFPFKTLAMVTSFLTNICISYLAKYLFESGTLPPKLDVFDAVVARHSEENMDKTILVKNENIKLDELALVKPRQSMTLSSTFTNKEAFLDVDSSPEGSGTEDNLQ
proCasp7 act = procaspase-7 activators, primary screen, counter-screen for procaspase-3 activator project, biochemical, absorbance, HTS, human. Caspase-7 (Homo sapiens), P55210. AID 463210, 2010. activation, % at 8.5 µM. 330,000 compounds, 0.093% hits. recombinant procaspase-7, Ac-DEVD-pNA absorbance 405 nm; D23A/D198A/D206A triple mutant, cannot self-cleave; scale: DMSO 0, 5 µM enzyme 100;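 active = percent activation above the screen-wide mean plus 3 SD, cut at about 25% in these data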
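signal = Epi-absorbance of released pNA at 405 nm, two timepoints | assay system = Uncleavable procaspase-7 mutant enzyme | reagent = Ac-DEVD-pNA substrate, 400 µM as added | times = 1 h enzyme–compound preincubation and 2 h substrate reaction, both 25 °C | benchmarks = low DMSO alone, high DMSO plus 5 µM PC-7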
CHT block = inhibitors of human choline transporter CHT; CHT-expressing cells, membrane potential dye, choline response; hits give low values; 310,000 compounds, 0.86% hits; High affinity choline transporter 1 (Homo sapiens), Q9GZV3; B-score at 10 µM;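 active = B-score over 3 SD under the library average, and starting fluorescence ratio not unusually high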;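 note: choline stimulus applied at its EC90 after an EC20 pre-addition; B-score computed on integrated fluorescence ratio after choline addition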
procasp3 activ = activators of human procaspase-3 D3A mutant, primary screen, biochemical, absorbance, PC-3 D3A mutant, single concentration; 330,000 compounds, 0.11% hits; activation, % at 8.5 µM; AID 463141, 2010; recombinant procaspase-3 D3A, Ac-DEVD-pNA absorbance 405 nm;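 active = activation above the mean of all tested compounds plus 3 SD, cut at about 21% in these data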
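System: Procaspase-3 D3A mutant. Medium: Zinc-free 300 mM NaCl, 50 mM HEPES, 0.01% Triton X-100. Schedule: 1 h preincubation plus 2 h reaction at 25 °C. Measured by: 405 nm absorbance of p-nitroaniline, reads at 0 and 120 min. Read-out: percent activation relative to control range.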
procasp7 triplic = procaspase-7 activators, counter-screen for procaspase-3 activator project, biochemical, absorbance, triplicate, human. shares compounds with procasp3 activ. recombinant procaspase-7, Ac-DEVD-pNA absorbance; asp23/198/206-to-Ala mutant, cannot self-cleave. activation, % at 8.5 µM. 210 tested, under 10 active. AID 488941, 2010;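 active = mean activation above a set limit taken from an earlier procaspase-7 screen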
proCasp3 confirm = activators of human procaspase-3 D3A mutant, confirmation, biochemical, absorbance, PC-3 D3A mutant, triplicate. shares compounds with procasp3 activ. recombinant PC-3 D3A, Ac-DEVD-pNA absorbance 405 nm; 100% is higher-enzyme control. activation, % at 8.5 µM. 210 compounds, 10% hits;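 active = mean activation above a set limit carried over from the earlier primary screen, cut at about 22% in these data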
Large screens that a line does not name were inactive (follow-up assays come after a bar, where shown). An excerpt weighted towards active compounds, which were near 1.3% of everything screened.

CCCCn1c(N)c(N(CC)C(=O)c2cccc(S(=O)(=O)N3CCN(C)CC3)c2)c(=O)[nH]c1=O	procasp3 activ 24 | procasp7 triplic inactive | proCasp3 confirm inactive
COc1ccc(-c2cc3ccc(O)cc3oc2=O)cc1	procasp3 activ 21.6 | procasp7 triplic inactive | proCasp3 confirm inactive
CCN1C(=O)[C@H]2[C@H]3CN=C(SCC4CC4)N3[C@@](CC)(C(=O)OC)[C@H]2C1=O	none (no result: CHT PAM, CHT block)
COc1ccc(OC)c(/C=C/C(=O)OCC(=O)Nc2cccc(Oc3ccccc3)c2)c1	procasp3 activ 23 | procasp7 triplic inactive | proCasp3 confirm inactive
Cc1c(CCC(=O)O)c(=O)oc2cc(O)ccc12	procasp3 activ 23.8 | procasp7 triplic inactive | proCasp3 confirm inactive
CN(C(=O)c1ccc(NC(=O)Cc2cccc(NC(=O)C3CCN(C(=O)C4CCCCC4)CC3)c2)cc1)C1CCCC1	none (no result: CHT PAM, CHT block)
CN(C)/C=N/C1=C(C#N)C(c2ccc(Br)cc2)c2ccc3ccccc3c2O1 (stereo not given)	procasp3 activ 28.7 | procasp7 triplic inactive | proCasp3 confirm inactive
Cc1nc2c(-c3ccc(F)cc3)c(C)nn2c(N2CCOCC2)c1C	none
CCCOC(=O)c1ccc(NC(=O)c2nc3nc(C)cc(C)n3n2)cc1	none
Cc1ccc(N(CC(=O)N2CCN(c3ccc(F)cc3)CC2)S(=O)(=O)c2c(C)noc2C)cc1	none
CCC(=O)Nc1c(S(=O)(=O)c2ccc(C)cc2)c2nc3ccccc3nc2n1C(C)c1ccccc1 (stereo not given)	procasp3 activ 26 | procasp7 triplic inactive | proCasp3 confirm inactive
CC(C)Cc1nccs1	none
CC(=O)c1c(C)[nH]c(C(=O)OCC(=O)N2c3ccccc3NC(=O)C2(C)C)c1C	procasp3 activ 29.9 | procasp7 triplic inactive | proCasp3 confirm inactive
CCOCCCNC(=O)c1ccc(N(C)S(=O)(=O)c2ccc(OC)cc2)cc1	procasp3 activ 22.2 | procasp7 triplic inactive | proCasp3 confirm inactive
O=C(CC1SCCNC1=O)Nc1cccc(C(F)(F)F)c1 (stereo not given)	procasp3 activ 67.2 | procasp7 triplic inactive | proCasp3 confirm inactive
CCN(CC)S(=O)(=O)c1ccc(Cl)c(C(=O)NC)c1	none
COC(=O)[C@]1(Cc2ccccc2)N[C@H](CN(C)S(=O)(=O)c2ccc(C(C)(C)C)cc2)[C@@H]2C(=O)N(C)C(=O)[C@@H]21	none (no result: CHT PAM, CHT block)
Cc1cccn2cc(-c3ccccc3)nc12	none
O=C1NC(=O)/C(=C/c2ccccc2Oc2ccc(Cl)cc2)S1	none
Oc1c(Br)cc(Br)cc1/C=N/NC(=S)N[C@H]1CC2C=CC1C2 (stereo not given in full)	procasp3 activ 23 | procasp7 triplic inactive | proCasp3 confirm 31
CCN(CC)CCNC(=O)c1ccc2c(c1NCCO)C(=O)c1ccccc1C2=O	none
CCCn1c(CN2CCN(C(=O)OCC)CC2)nc2cc(NC(C)=O)ccc21	none
CC(Sc1nncs1)C(=O)Nc1ccc2c(c1)OCCO2 (stereo not given)	procasp3 activ 22 | procasp7 triplic inactive | proCasp3 confirm inactive
O=[N+]([O-])c1cccc(-c2ccc(CN3CCN(c4ccccc4)CC3)o2)c1	procasp3 activ 23 | procasp7 triplic inactive | proCasp3 confirm inactive
COc1ccccc1[C@@H]1C(c2cccc(C)c2)=NN(c2ccccc2)[C@H]1C(=O)N1CCOC1=O	procasp3 activ 24.2 | procasp7 triplic inactive | proCasp3 confirm inactive
Cc1ccc2c(N)c(C#N)sc2n1	none
CCOC(=O)C1=C(C)NC(C)=C(C(=O)OCC)C1C(=O)OCC(=O)NCc1ccco1	none (no result: CHT PAM, CHT block)
Cn1cc(C(=O)NC2CCCCC2)c(=O)c2cc(S(=O)(=O)N3CCCC3)ccc21	none
